# Measured values from ChEMBL document CHEMBL1806366, “Synthesis and structure-activity relationship of new 1,5-dialkyl-1,5-benzodiazepines as cholecystokinin-2 receptor antagonists” (Bioorg Med Chem, 2011).
# Calls of active or inactive are those of the source. The rule behind the calls is not given here.
# Columns and labels:
# [1] = Selectivity ratio of pKi for guinea pig brain CCK2 receptor to pKi for rat pancreas CCK1
# Method in brief: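 Radioligand displacement binding to guinea pig brain membranes (CCK2, incubated at 25 °C) and rat pancreas membranes (CCK1, incubated at 37 °C) with 0.2 nM [³H]-CCK8s. Non-specific binding was defined with L-365,260 (CCK2) or L-364,718 (CCK1). Bound ligand was separated by GF/C filtration and counted by liquid scintillation. Ki values were derived for each subtype, with KD and Bmax taken from separate saturation isotherms.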
# [2] = (§1) Volume of distribution in rat administered as methocel suspension; assay type: ADME, organism-based; conditions: in vivo
# [3] = target: T1, Cholecystokinin receptor type A (Rattus norvegicus, UniProt P30551); assay: Displacement of [3H]CCK8 from rat pancreas CCK1 receptor at by liquid scintillation counting
# T1 sequence (P30551 whole entry): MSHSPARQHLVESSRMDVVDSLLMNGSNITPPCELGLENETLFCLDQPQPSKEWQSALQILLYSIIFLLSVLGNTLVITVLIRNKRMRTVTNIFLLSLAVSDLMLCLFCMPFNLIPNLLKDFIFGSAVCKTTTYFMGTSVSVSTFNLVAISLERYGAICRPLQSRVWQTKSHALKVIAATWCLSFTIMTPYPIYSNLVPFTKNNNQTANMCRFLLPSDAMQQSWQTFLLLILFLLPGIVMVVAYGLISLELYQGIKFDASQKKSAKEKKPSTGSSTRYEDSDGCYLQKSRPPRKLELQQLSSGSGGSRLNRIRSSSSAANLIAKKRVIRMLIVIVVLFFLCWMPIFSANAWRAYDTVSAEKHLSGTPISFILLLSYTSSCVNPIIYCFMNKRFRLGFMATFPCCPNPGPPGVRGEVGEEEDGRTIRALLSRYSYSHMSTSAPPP
# Method in brief: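 Rat pancreas membranes incubated at 37 °C with [³H]-CCK8s at 0.2 nM; nonspecific binding defined with L-364,718. Bound and free ligand separated by filtration over GF/C filters, then counted by liquid scintillation. Ki calculated using Bmax and KD from separate saturation binding isotherms.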
# [4] = Oral bioavailability in dog administered as methocel suspension; assay type: ADME, organism-based, Canis lupus familiaris; conditions: in vivo
# [5] = Volume of distribution in dog administered as methocel suspension; assay type: ADME, organism-based, Canis lupus familiaris; conditions: in vivo
# [6] = Clearance in rat administered as methocel suspension; assay type: ADME, organism-based; conditions: in vivo
# [7] = test system: Mus musculus; assay: Anxiolytic activity in po dosed mouse assessed as duration of action of the compound measured after 60 mins post dose by black/white box test; assay type: functional
# Method in brief: (§2)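 Mice dosed orally 60 min before testing, then placed in the centre of the illuminated white compartment of a two-part black/white box. Time spent exploring the white and black sides recorded; longer time in the white side read as anxiolytic effect. Model used for both potency and duration of action.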
# [8] = Displacement of [3H]CCK8 from guinea pig brain CCK2 receptor by liquid scintillation counting; parameters: species or system Cavia porcellus
# Method in brief: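 Guinea pig brain membranes incubated at 25 °C with [³H]-CCK8s at 0.2 nM; nonspecific binding defined with L-365,260. Bound and free ligand separated by filtration over GF/C filters, then counted by liquid scintillation. Ki calculated using Bmax and KD from separate saturation binding isotherms.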
# [9] = Clearance in dog administered as methocel suspension; assay type: ADME, organism-based, Canis lupus familiaris; conditions: in vivo
# [10] = test system: Mus musculus; assay: Anxiolytic activity in po dosed mouse measured after 60 mins post dose by black/white box test; assay type: functional; method in brief: as §2
# [11] = (§3) Oral bioavailability in rat administered as methocel suspension; assay type: ADME, organism-based; conditions: in vivo
# [12] = Half life in rat administered as methocel suspension; assay type: ADME, organism-based; conditions: in vivo
# [13] = Half life in dog administered as methocel suspension; assay type: ADME, organism-based, Canis lupus familiaris; conditions: in vivo
# [14] = Solubility of the compound at pH 2.4; assay type: physicochemical; conditions: buffer
# [15] = test system: Mus musculus; assay: Anxiolytic activity in mouse up to 300 ug/kg, po measured after 60 mins post dose by black/white box test; assay type: functional, organism-based; method in brief: as §2
# [16] = test system: Rattus norvegicus; assay: as §1; assay type: ADME, organism-based; conditions: in vivo
# [17] = test system: Rattus norvegicus; assay: as §3; assay type: ADME, organism-based; conditions: in vivo
# [18] = Mus musculus, po, 1 h, read-out: ED50
Structure (SMILES),Ki selectivity ratio (CCK1 Ki / CCK2 Ki) [1],Vd [2] [L/kg],Ki [3] [nM],bioavailability [4] [%],Vd [5] [L/kg],clearance [6] [mL/min],Time [7] [h],pKi [8],clearance [9] [mL/min],"ED50 [10, 18] [µg/kg]",bioavailability [11] [%],half-life [12] [h],half-life [13] [h],solubility ([14]; read-out: solubility) [µg/mL],Activity [15],ED50 [10] [µg/kg],solubility [14] [µg/mL],Vd [16] [L/kg],F [17] [%]
CC(C)CCN1C(=O)C(NC(=O)Nc2ccccc2)C(=O)N(CCN2CCOCC2)c2ccccc21 (racemic),234,1.1,676,36,1,34,2,8.54,14,0.011,18,0.38,0.9,450,,,,,
CC(C)CCN1C(=O)C(NC(=O)Nc2ccc(O)cc2)C(=O)N(CCN2CCOCC2)c2ccccc21 (racemic),1120,,8320,,,,,8.13,,,,,,450,inactive,,,,
CC(C)CCN1C(=O)C(NC(=O)Nc2ccccc2)C(=O)N(CCN(C)C)c2ccccc21 (racemic),759,3.1,3310,40,2.5,37,2,8.36,23,0.041,20,1,1.3,850,,,,,
O=C(Nc1ccccc1)NC1C(=O)N(CCN2CCOCC2)c2ccccc2N(CC23CC4CC(CC(C4)C2)C3)C1=O (racemic),,1,2040,9,4.8,12,,9.24,34,,13,1.1,1.6,,,0.001,230,,
CN(C)CCN1C(=O)C(NC(=O)Nc2ccccc2)C(=O)N(CC23CC4CC(CC(C4)C2)C3)c2ccccc21 (racemic),3240,2.7,3240,,,28,4,9,,0.004,5,1.1,,850,,,,,
"O=C(Nc1ccccc1)NC1C(=O)N(CCN2CCOCC2)c2ccccc2N(CC23CC4CC(CC(C4)C2)C3)C1=O (single isomer, unassigned; (-))",,,2040,,,,4,9.64,,0.002,,,,230,,,,1.1,10
